Most compounds without a hit are left out; they make up all but 2.8% or so of the library.
NPY1 pot ag – human NPY-Y1 potentiation or agonism, primary screen; P25929; NPY-Y1 expressing cells, potentiator/agonist activation; activation, % at 3.6 µM; 220,000 tested, 0.37% active; AID 1304; in the data active means activation above about 33%, passing the limit was not always enough;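 further: cells stimulated with NPY at EC10 then isoproterenol at EC100; 0% = low agonist plus stimulus and 100% = saturating agonist plus stimulus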
Target sequence (P25929 whole entry, looked up): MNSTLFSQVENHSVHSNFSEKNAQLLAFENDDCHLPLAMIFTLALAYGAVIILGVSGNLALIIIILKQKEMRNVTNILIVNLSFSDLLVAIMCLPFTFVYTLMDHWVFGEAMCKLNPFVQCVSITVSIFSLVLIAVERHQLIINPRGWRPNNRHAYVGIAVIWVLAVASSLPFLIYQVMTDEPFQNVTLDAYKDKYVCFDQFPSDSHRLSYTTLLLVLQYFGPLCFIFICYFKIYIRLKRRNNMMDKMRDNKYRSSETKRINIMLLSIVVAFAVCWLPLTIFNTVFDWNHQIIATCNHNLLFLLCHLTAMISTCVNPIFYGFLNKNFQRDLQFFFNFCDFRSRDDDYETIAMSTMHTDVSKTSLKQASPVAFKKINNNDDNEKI
EP2 mod – EP2 receptor (human) modulation; induction, % at 25 µM; 260,000 tested, 0.83% active; P43116; EP2-expressing cells, cAMP HTRF FRET, PGE2 co-stimulation;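 active means compounds whose cAMP rise, as percent of the full-agonist control response, exceeds 60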;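 further: rat C6 glioma line stably carrying human EP2 under a CMV promoter; the protocol text gives 20 µM as final concentration; 100% = response of wells given 1 µM PGE2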
NPY-Y1 antag – blocks the human neuropeptide Y Y1 receptor; P25929; HEK293-CNG Y1 cells, membrane potential fluorescence; NPY at EC95, then isoproterenol; inhibition, % at 3.6 µM; 200,000 tested, 1% active;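 active means inhibition above the campaign mean inhibition of all tested compounds plus 3 SD, cut at about 20% in these data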;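 further: 0% = DMSO wells given NPY plus isoproterenol and 100% = isoproterenol alone without NPY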
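Material: HEK293 cells with Y1 receptor plus CNG channel; times: compound incubation 1 h at room temperature, readout 45 min post-stimulation; signal: fluorescence, membrane potential probe; read-out basis: fluorescence ratio normalized to % inhibition between controls; benchmarks: full-block control isoproterenol-only wells, zero-block control NPY plus isoproterenol wells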
NPY2 pot ag – human NPY-Y2 potentiation or agonism, primary screen; P49146; cells expressing NPY-Y2, potentiator/agonist read-out; activation, % at 3.6 µM; 220,000 tested, 0.45% active; AID 1359; in the data active means activation above about 27%;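 further: cells stimulated with NPY near EC25 plus isoproterenol at EC100; 0% = vehicle plus submaximal agonist and 100% = vehicle plus saturating agonist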
NPY-Y2 antag – antagonists of human neuropeptide Y receptor Y2 | NPY-Y2 expressing cells, antagonist mode | P49146 | inhibition, % at 2.7 µM | 140,000 tested, 0.99% active | AID 793; in the data active means inhibition above about 17%;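 further: 0% = vehicle with agonist challenge and 100% = reference antagonist with challenge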
PGE2 EP2 inh – EP2 receptor (human) inhibition | P43116 | C6 glioma cells expressing human EP2, cAMP TR-FRET; cells stimulated with saturating PGE2 | inhibition, % at 25 µM | 260,000 tested, 0.52% active | AID 1422;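 active means percent inhibition above 40 after rounding to a whole number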;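 further: rat C6 glioma host cells with rolipram phosphodiesterase inhibitor present; the protocol text gives 20 µM as final concentration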
NPY-Y2 confirm – human NPY-Y2 potentiation or agonism, confirmation; shares compounds with NPY2 pot ag; activation, % at 3.6 µM; 450 tested, 20% active; cell-based NPY-Y2 potentiator/agonist assay; in the data active means activation above about 33%
NPY-Y1 potentiator – potentiates or activates NPY-Y1, counter-screen for NPY-Y2 hits | AID 1651 | 450 tested, 20% active | Y1 HEK293-CNG cells, membrane potential fluorescence | shares compounds with NPY2 pot ag | activation, % at 3.6 µM; in the data active means activation above about 45%;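 further: cells stimulated with submaximal NPY then isoproterenol with phosphodiesterase inhibitor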
NPY-Y1 agonist 2 – activates human NPY-Y1, counter-screen for NPY-Y2 potentiators; shares compounds with NPY2 pot ag; HEK293 Y1-CNGC, membrane potential fluorescence, agonism; activation, % at 3.6 µM; 450 tested, 37% active; AID 1702;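 active means activation above the mean of DMSO-only control wells plus 3 SD, cut at about 18% in these data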;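 further: cells stimulated with 1 µM isoproterenol plus the PDE inhibitor Ro 20-1724; 0% = isoproterenol with DMSO and no NPY and 100% = 40 nM NPY; Y1 agonists lower the membrane potential dye signal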
CNGC inh – blocks CNG channel activity, counter-screen for NPY-Y2 potentiators; shares compounds with NPY2 pot ag; HEK293-CNG parental, isoproterenol cAMP, membrane potential fluorescence; inhibition, % at 3.6 µM; 450 tested, 32% active;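 active means inhibition above the control-well mean plus 3 SD of those wells, cut at about 22% in these data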;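 further: 0% = DMSO with isoproterenol and 100% = DMSO without isoproterenol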
Y2 agonist ctr – activates human NPY-Y2 receptor in potentiator counter-screen; shares compounds with NPY2 pot ag; HEK293 Y2/CNGC cells, membrane potential fluorescence, agonist mode; activation, % at 3.6 µM; 450 tested, 56% active; AID 1710;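 active means activation above the mean of solvent-only control wells plus 3 SD, cut at about 10% in these data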;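 further: cells stimulated by isoproterenol with no NPY added so direct agonism is tested; 0% = DMSO with isoproterenol alone and 100% = NPY at EC100 plus isoproterenol; agonism lowers probe fluorescence through less cAMP and CNG channel opening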
Starred values were filed as active, the others as inactive; x = not tested or not shown.

SMILES	NPY1 pot ag	EP2 mod	NPY-Y1 antag	NPY2 pot ag	NPY-Y2 antag	PGE2 EP2 inh	NPY-Y2 confirm	NPY-Y1 potentiator	NPY-Y1 agonist 2	CNGC inh	Y2 agonist ctr
Cc1[nH]c2ccccc2c1/C=N/NC(N)=S	-6	-54	x	13	x	4	x	x	x	x	x
Nc1c(-c2ccc(Cl)cc2)cnn1-c1cccc(C(F)(F)F)c1	16	-10	0	25	3	25	x	x	x	x	x
Fc1ccc2c(c1)/C(=N/Nc1ccccn1)CCS2	-4	45	1	30*	x	4	10	16	27*	17	22*
CC(=O)c1c(C)[nH]c(C(=O)OCc2ccccc2F)c1C	9	-55	-2	29*	x	6	13	17	16	27*	25*
O=C(Nc1nonc1NC(=O)c1cccs1)c1cccs1	-13	-18	6	31*	x	1	-6	-18	-18	-9	4
O=C(COc1ccc(Cl)cc1)Nc1nnc(-c2ccc3c(c2)OCO3)s1	x	12	x	x	x	9	x	x	x	x	x
COc1ccc(-c2nc3cnccn3c2Nc2ccc(C)cc2)cc1	-15	-2	12	29*	10	10	47*	43	29*	27*	52*
CCOc1c(Cl)cc(C2C3=C(CCCC3=O)NC3=C2C(=O)CCC3)cc1Cl	x	-3	x	x	x	7	x	x	x	x	x
O=C(O)C1=CC(=C(c2ccc(O)c(C(=O)O)c2)c2ccc(O)c(C(=O)O)c2)C=CC1=O	x	26	x	x	x	11	x	x	x	x	x
CC1=CC(C)(C)N(S(=O)(=O)c2ccc(F)cc2)c2ccccc21	2	56	12	12	16	7	x	x	x	x	x
CC1CCCCC1NS(=O)(=O)c1ccc(S(=O)(=O)NCc2ccncc2)cc1 (configuration not stated)	-3	-7	-13	37*	-3	6	7	-24	-13	1	0
Nc1c(-c2ccccc2)c(CSc2nc3ccccc3[nH]2)nn1-c1cccc(Cl)c1	7	-28	5	32*	-1	7	39*	36	36*	28*	57*
CC(C)[C@H](Nc1ccc(C(F)(F)F)cc1[N+](=O)[O-])C(=O)O	-16	-17	x	-12	x	5	x	x	x	x	x
Cc1ccc(C(c2nnnn2Cc2ccc3c(c2)OCO3)N2CCN(C)CC2)cc1 (configuration not stated)	x	0	x	x	x	14	x	x	x	x	x
CC(=O)Oc1ccccc1C(=O)Nc1ccccc1	x	x	x	x	x	10	x	x	x	x	x
Cc1ccc(NS(=O)(=O)c2ccc(C(=O)N3CCN(c4ncccn4)CC3)cc2)cc1	8	-22	-1	35*	x	4	-5	-19	-20	-10	-13
N=c1c2c(-c3ccccc3)c(-c3ccccc3)n(Cc3ccco3)c2ncn1CCCO	-47	-50	x	-46	x	7	x	x	x	x	x
O=C(Nc1ccccc1)Nc1ncc([N+](=O)[O-])s1	21	-37	3	31*	x	2	13	-12	-11	8	-3
COC(=O)c1ccc(NC(=O)CN2CCC(C)CC2)cc1	x	-47	x	x	x	1	x	x	x	x	x
COC(=O)COc1ccc(S(=O)(=O)N2CCN(c3ccccc3F)CC2)cc1	21	-39	-6	36*	1	8	35*	42	34*	25*	26*
Fc1ccccc1CSc1nnc(-c2cccnc2)o1	-1	-1	-1	-3	x	3	x	x	x	x	x

Screens (PubChem)
